Assay [1] deals with THP-1. Briefly: Inhibition of BzATP-stimulated IL1-beta release in human THP1 cells at 1 uM by ELISA. It is filed as functional. For orientation: In an ELISA, binding on a coated surface is turned into a signal by an enzyme label.
Assay [2] deals with T1, P2X purinoceptor 7 (Homo sapiens, UniProt Q99572).
T1 sequence (Q99572 whole entry): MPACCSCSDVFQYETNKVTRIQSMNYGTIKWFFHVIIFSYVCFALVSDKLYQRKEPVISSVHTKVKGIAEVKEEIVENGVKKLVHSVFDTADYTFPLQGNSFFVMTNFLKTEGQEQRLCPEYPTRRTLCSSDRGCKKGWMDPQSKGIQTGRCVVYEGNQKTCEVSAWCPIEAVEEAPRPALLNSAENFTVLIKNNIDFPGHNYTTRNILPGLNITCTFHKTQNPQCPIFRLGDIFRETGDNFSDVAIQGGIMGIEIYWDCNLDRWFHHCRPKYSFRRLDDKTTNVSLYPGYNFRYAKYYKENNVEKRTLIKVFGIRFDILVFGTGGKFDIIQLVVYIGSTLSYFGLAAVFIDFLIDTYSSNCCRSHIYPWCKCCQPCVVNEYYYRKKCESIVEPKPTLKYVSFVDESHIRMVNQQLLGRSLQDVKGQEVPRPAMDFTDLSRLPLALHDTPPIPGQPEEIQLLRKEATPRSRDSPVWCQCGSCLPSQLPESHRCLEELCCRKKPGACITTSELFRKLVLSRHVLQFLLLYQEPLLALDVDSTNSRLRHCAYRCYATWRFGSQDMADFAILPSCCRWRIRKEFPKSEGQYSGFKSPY
Briefly: Antagonist activity at human purinergic P2X7 receptor expressed in HEK293 cells assessed as inhibition of BzATP-induced ethidium bromide uptake. It is filed as functional, cell-based. Summed up:
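Adherent HEK293 cells stably expressing human P2X7, resuspended at 2.5×10^6 cells/ml in HEPES salt solution (mM: ethidium bromide 0.1, EDTA 1, glucose 5, HEPES 20, KCl 140; pH 7.4). Cells added to compound-containing wells, then BzATP; 37°C for 120 min. Ethidium accumulation read by fluorescence (ex 530/em 590). IC50 from concentration–response curves; mean ± SD, 3–11 repeats.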

The target in assay [3] is T1, P2X purinoceptor 7. The assay can be described thus: Antagonist activity at human purinergic P2X7 receptor expressed in HEK293 cells assessed as inhibition of ATP-induced K(+) efflux. In kind it is functional, cell-based.
Assay [4] has as its target T2, P2X purinoceptor 7 (Homo sapiens) (UniProt Q99572).
T2 sequence (whole entry): T1 sequence (Q99572 whole entry)
Briefly: Antagonist activity at human purinergic P2X7 receptor expressed in HEK293 cells assessed as inhibition of BzATP-induced ethidium bromide uptake at 10 uM. It is filed as functional, cell-based.

The subject of assay [5] is THP-1. The assay can be described thus: Inhibition of BzATP-stimulated IL1-beta release in human THP1 cells by ELISA. It is filed as functional, cell-based. Summed up:
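Compound given as a 30 min pretreatment, then 1 mM BzATP for 30 min. Mature IL-1β in the centrifuged supernatant quantified by ELISA.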

Usually inhibition stands for the share of the control response that was lost under treatment. For orientation: IC50 means the concentration needed to halve the response being measured.

Compound `Cc1ccc(S(=O)(=O)Oc2ccc(C[C@H](NC(=O)OCc3ccccc3)C(=O)N3CCN(C(=O)c4ccccc4)[C@H](C)C3)cc2)cc1` came in with an inhibition at 1 µM in the assay on THP-1 [1] of 65%. At P2X purinoceptor 7 [2], the IC50 turned out to be 256 nM.
Taken in the same sequence, the figures for `CC(C)(C)OC(=O)N1CCN(C(=O)[C@H](Cc2ccc(OS(=O)(=O)c3ccc(CBr)cc3)cc2)NC(=O)OCc2ccccc2)CC1` were 52% and 2460 nM.
Take `C[C@H]1CN(C(=O)[C@H](Cc2ccc(OS(=O)(=O)c3ccc(C#N)cc3)cc2)NC(=O)OCc2ccccc2)CCN1C(=O)c1ccc(N(C)C)cc1`: in the assay on THP-1 [1], the inhibition at 1 µM was 59%. Besides, on P2X purinoceptor 7 [2], the IC50 turned out to be 539 nM.
For the compound `CC(C)(C)OC(=O)N1CCN(C(=O)[C@H](Cc2ccc(OS(=O)(=O)c3ccc(I)cc3)cc2)NC(=O)OCc2ccccc2)CC1`, at 1 µM the inhibition with THP-1 [1] was 72%. Besides, the IC50 on P2X purinoceptor 7 [2] came to 3540 nM.
As for `CC(C)(C)OC(=O)N1CCN(C(=O)[C@H](Cc2ccc(OS(=O)(=O)c3ccc(Br)cc3)cc2)NC(=O)OCc2ccccc2)CC1`, at 1 µM the inhibition with THP-1 [1] was 68%. Further, the IC50 on P2X purinoceptor 7 [2] is 517 nM.
Taken in the same sequence, the figures for `Cc1ccc(S(=O)(=O)Oc2ccc(C[C@H](NC(=O)OCc3ccccc3)C(=O)N3CCN(C(=O)c4ccc(C(F)(F)F)cc4)CC3)cc2)cc1` were 65% and 724 nM.
Taken in the same sequence, the figures for `CC(C)(C)OC(=O)N1CCN(C(=O)[C@H](Cc2ccc(OS(=O)(=O)c3ccc(C#N)cc3)cc2)NC(=O)OCc2ccccc2)CC1` were 60% and 780 nM.
With `CC(C)(C)OC(=O)N1CCN(C(=O)[C@H](Cc2ccc(OS(=O)(=O)c3cccc4cnccc34)cc2)NS(=O)(=O)c2cccc3cnccc23)CC1`, the 50% inhibitory concentration (IC50) at P2X purinoceptor 7 [3] is 40 nM.
Turning to `Cc1ccc(S(=O)(=O)Oc2ccc(C[C@H](NC(=O)OCc3ccccc3)C(=O)N3CCN(C(=O)c4ccc(F)cc4)CC3)cc2)cc1`, at 1 µM the inhibition in the assay on THP-1 [1] was 68%. Moreover, on P2X purinoceptor 7 [2], the IC50 was found to be 319 nM.
`C[C@H]1CN(C(=O)[C@H](Cc2ccc(OS(=O)(=O)c3ccc(I)cc3)cc2)NC(=O)OCc2ccccc2)CCN1C(=O)c1ccc(N(C)C)cc1` showed an inhibition at 1 µM in the assay with THP-1 [1] of 61%. Further, the inhibition in assay [4] was 55%.
Take `O=C(N[C@@H](Cc1ccc(OS(=O)(=O)c2ccc([N+](=O)[O-])cc2)cc1)C(=O)N1CCN(C(=O)c2ccccc2)CC1)OCc1ccccc1`: at 1 µM the inhibition in the assay with THP-1 [1] was 48%. The 50% inhibitory concentration (IC50) at P2X purinoceptor 7 [2] was 117 nM.
`Cc1ccc(S(=O)(=O)Oc2ccc(C[C@H](NC(=O)OCc3ccccc3)C(=O)N3CCN(C(=O)c4ccccc4)CC3)cc2)cc1` showed an inhibition at 1 µM in the assay on THP-1 [1] of 70%. For the same compound, the IC50 at P2X purinoceptor 7 [2] was 599 nM.
For the compound `Cc1ccc(S(=O)(=O)Oc2ccc(C[C@H](NC(=O)OCc3ccccc3)C(=O)N3CCN(C(=O)c4ccc(N(C)C)cc4)[C@@H](C)C3)cc2)cc1`, in the assay on THP-1 [1], the inhibition at 1 µM amounted to 68%. In addition, in assay [4], the inhibition was 54%.
In turn, `Cc1ccc(S(=O)(=O)Oc2ccc(C[C@H](NC(=O)OCc3ccccc3)C(=O)N3CCN(C(=O)c4ccc(N(C)C)cc4)CC3)cc2)cc1` displayed an inhibition at 1 µM in the assay on THP-1 [1] of 65%. Moreover, the IC50 on P2X purinoceptor 7 [2] was 2010 nM.
On to `O=C(N[C@@H](Cc1ccc(OS(=O)(=O)c2ccc(NC(=S)NCCCCNC(=S)Nc3ccc(S(=O)(=O)Oc4ccc(C[C@H](NC(=O)OCc5ccccc5)C(=O)N5CCN(C(=O)c6ccccc6)CC5)cc4)cc3)cc2)cc1)C(=O)N1CCN(C(=O)c2ccccc2)CC1)OCc1ccccc1`, for which at 1 µM the inhibition with THP-1 [1] was 37%. For the same compound, in assay [4], the inhibition was determined as 28%.
`CN([C@@H](Cc1ccc(OS(=O)(=O)c2cccc3cnccc23)cc1)C(=O)N1CCN(c2ccccc2)CC1)S(=O)(=O)c1cccc2cnccc12` came in with an inhibition at 1 µM in the assay on THP-1 [1] of 83%. Also, the IC50 in the assay with THP-1 [5] amounted to 188 nM; on P2X purinoceptor 7 [2] it was 175 nM.
`Cc1ccc(S(=O)(=O)Oc2ccc(C[C@@H](NC(=O)OCc3ccccc3)C(=O)N3CCN(C(=O)OC(C)(C)C)CC3)cc2)cc1` yielded an inhibition at 1 µM with THP-1 [1] of 56%. Besides, at P2X purinoceptor 7 [2], the IC50 is 861 nM.
As for `Cc1ccc(S(=O)(=O)Oc2ccc(C[C@H](NC(=O)OCc3ccccc3)C(=O)N3CCN(C(=O)OC(C)(C)C)CC3)cc2)cc1`, testing at 1 µM in the assay with THP-1 [1] gave an inhibition of 72%. The IC50 at P2X purinoceptor 7 [2] amounted to 1540 nM.
`Cc1ccc(S(=O)(=O)Oc2ccc(C[C@H](NC(=O)OCc3ccccc3)C(=O)N3CCN(C(=O)c4ccc(Br)cc4)CC3)cc2)cc1`: the inhibition at 1 µM in the assay on THP-1 [1] amounted to 78%. Further, the results for the IC50 in the assay on THP-1 [5] and at P2X purinoceptor 7 [2] were 881 nM and 481 nM, respectively.
As for `Cc1ccc(S(=O)(=O)Oc2ccc(C[C@@H](C(=O)N3CCN(C(=O)c4ccccc4)CC3)N(C)C(=O)OCc3ccccc3)cc2)cc1`, the inhibition at 1 µM in the assay with THP-1 [1] is 47%. Besides, the IC50 at P2X purinoceptor 7 [2] is 1360 nM.
Consider `Cc1ccc(S(=O)(=O)Oc2ccc(C[C@H](NC(=O)OCc3ccccc3)C(=O)N3CCN(C(=O)c4ccccc4)C[C@@H]3C)cc2)cc1`, for which at 1 µM the inhibition in the assay with THP-1 [1] was 45%. Besides, the IC50 at P2X purinoceptor 7 [2] amounted to 504 nM.
Compound `CC(C)(C)OC(=O)N1CCN(C(=O)[C@H](Cc2ccc(OS(=O)(=O)c3ccc(OC(F)(F)F)cc3)cc2)NC(=O)OCc2ccccc2)CC1` had an inhibition at 1 µM in the assay on THP-1 [1] of 46%. Also, on P2X purinoceptor 7 [2], the IC50 turned out to be 725 nM.
For `CC(C)(C)OC(=O)N1CCN(C(=O)[C@H](Cc2ccc(OS(=O)(=O)c3ccc(F)cc3)cc2)NC(=O)OCc2ccccc2)CC1`, in that order: 56% and 5880 nM.
Take `Cc1ccc(S(=O)(=O)Oc2ccc(C[C@H](NC(=O)OCc3ccccc3)C(=O)N3CCN(C(=O)c4ccccc4)[C@@H](C)C3)cc2)cc1`: in the assay with THP-1 [1], the inhibition at 1 µM is 69%. The IC50 on P2X purinoceptor 7 [2] was determined as 260 nM.

These data come from ChEMBL document CHEMBL1140815, “Synthesis and structure-activity relationship studies of tyrosine-based antagonists at the human P2X7 receptor” (Bioorg Med Chem Lett, 2008).
